Records with an inconclusive call do not appear.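 How the source made its calls, unless noted: active means viability increase at or above a cutoff of the median across tested compounds plus 3 SD (cut at about 8.5% in these data, passing the limit was not always enough); inconclusive means some gains above the cutoff, reason not given; inactive means the rest.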
What was measured:
[1] = S. cerevisiae growth inhibition in permissive medium (OD615), pilot counter-assay for S. cerevisiae lifespan shortening project, permissive growth control (AID 705;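 active means growth inhibition above 25% in both replicates, a cutoff set 3 SD above the mean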); conditions: OD615, 24 h, at 10 µM, hits give high values
How it was run: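 Timing: 24 h exposure, 30 °C / Material: Saccharomyces cerevisiae strain carrying genetically modified DeaD replicative-lifespan system / Signal: OD at 615 nm / Compound: 10 µM single dose, 0.25% DMSO / Medium: SC raffinose/galactose permissive medium / Evaluation: reduction in yeast growth (OD615)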

[2] = S. cerevisiae growth inhibition in restrictive medium, OD615, pilot screen, restrictive growth control, yeast lifespan reduction project (AID 706;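 active means growth inhibition above a set limit, 3 SD over mean compound inhibition, in both replicates, cut at about 43% in these data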;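 further: modified DeaD lifespan yeast strain shifted to restrictive glucose medium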); conditions: OD615, 48 h, at 10 µM, hits give high values
How it was run: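 System: Engineered S. cerevisiae DeaD strain | Detection: OD615 | Buffer or medium: CSMM-D glucose medium | Doses: 10 µM compound, 0.25% DMSO | Timing: 4 h pre-growth plus 48 h compound exposure, 30 °C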

[3] = doxorubicin toxicity protection in MRP-1 cells – H69AR cells, CellTiter-Glo, duplicate, MRP-1 activator project, pilot screen (AID 807); conditions: H69AR viability with doxorubicin, CellTiter-Glo luminescence; at 10 µM; hits give high values;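 further: compound pretreatment 18-22 h then 72 h combined with doxorubicin; 0% = doxorubicin alone and 100% = vehicle without doxorubicin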
[4] = viability of HCT116 without oncogenic beta-catenin – human colon tumor cells, pilot screen (AID 823;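 active means cell viability at or below a set limit in both duplicate runs, the limit being the all-compound median minus 4 SD, cut at about 23% in these data, passing the limit was not always enough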;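 further: 0% = wells killed by 20 µM Hyamine and 100% = untreated DMSO cell wells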); conditions: HCT116 beta-catenin knockout viability, CellTiter-Glo, 60 h; at 10 µM; hits give low values
[5] = viability of PTEN-null HCT116 cells – cell-based, HCT116 clonal line, CellTiter-Glo, pilot screen (AID 824;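 active means viability at or below 27.92% in each of two runs, the all-compound median minus 4 SD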;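 further: 0% = 20 µM Hyamine control and 100% = vehicle cell control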); conditions: HCT116 PTEN-deleted viability, 60 h, at 10 µM, hits give low values
[6] = RAM pathway blockade in budding yeast – dse1pr::URA3 reporter, 5-FOA selection, pilot screen (AID 869;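 active means inhibition over a set limit, the all-compound mean plus 3 SD, in both replicate runs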;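 further: 0% = DMSO wells with no growth and 100% = 10 µM 1-NA-PP1 with full growth; RAM network block rescues cells from 5-FOA so hits raise OD615 growth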); conditions: S. cerevisiae dse1pr::URA3 5-FOA growth, OD615, 2 d; at 10 µM; hits give high values; strain carries analog-sensitive mutant Cbk1 kinase
[7] = RAM signaling pathway blockade in yeast – S. cerevisiae, Pdr1DBD-CYC8 efflux-inhibited sensitized strain, primary screen (AID 1298;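 active means RAM network inhibition above 8.4% in each of two replicates, 3 SD over the compound average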;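 further: 0% = DMSO untreated cells without growth and 100% = 10 µM 1-NA-PP1 full growth; higher means more yeast growth rescued from 5-FOA killing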); conditions: S. cerevisiae cbk1-as DSE1-URA3 strain, 5-FOA growth OD615, 2 d; at 50 µM; hits give high values

Cc1ccc(Cl)cc1NC(=O)COC(=O)C1CCCC1
inactive: growth inhibition [1] -22% | growth inhibition [2] -14.1% | viability increase [3] -0.05% | viability [4] 99.1% | viability [5] 94.4% | inhibition [6] 1.32% | RAM network inhibition [7] 1.69%

O=C(CCn1c(=O)oc2ccccc21)NCCCN1CCCC1=O
inactive: growth inhibition [1] 4.51% | growth inhibition [2] 0.85% | viability increase [3] 1.26% | viability [4] 107% | viability [5] 98.5% | inhibition [6] 1.01% | RAM network inhibition [7] 0.46%

CCCC(=O)NC(C)c1nc2ccccc2n1C (configuration not stated)
inactive: growth inhibition [1] -18.7% | growth inhibition [2] -2.34% | viability increase [3] 2.12% | viability [4] 101% | viability [5] 102% | inhibition [6] 1.45% | RAM network inhibition [7] 1.79%

Cc1cccc(-c2nc(CS(=O)CC(=O)NCC3CCCO3)c(C)o2)c1 (configuration not stated)
inactive: growth inhibition [1] 4.35% | growth inhibition [2] 17.3% | viability increase [3] -2.27% | viability [4] 105% | viability [5] 96.3% | inhibition [6] 0.725% | RAM network inhibition [7] 2.14%

Cc1cc(NC(=O)Nc2cccc3ccccc23)no1
inactive: growth inhibition [1] -3.55% | growth inhibition [2] 1.52% | viability increase [3] -4% | viability [4] 95.3% | viability [5] 89.1% | inhibition [6] -0.175% | RAM network inhibition [7] 5.09%

CCOC(=O)C1=C(C)NC(C)=C(C(=O)OCC)C1c1nc2ccccc2[nH]1
inactive: growth inhibition [1] -21.8% | growth inhibition [2] -11.2% | viability increase [3] -1.33% | viability [4] 96.2% | viability [5] 96.3% | inhibition [6] 0.96% | RAM network inhibition [7] 1.43%

O=C1C2ON(c3ccccc3)C(c3ccncc3)C2C(=O)N1c1ccc(N2CCOCC2)cc1 (configuration not stated)
inactive: growth inhibition [1] -13.7% | growth inhibition [2] 0.35% | viability increase [3] -0.72% | viability [4] 104% | viability [5] 103% | inhibition [6] 2.51% | RAM network inhibition [7] 0.47%

O=C(CCCCn1c(=O)[nH]c2ccccc2c1=O)NC1CCN(Cc2ccccc2)CC1
inactive: growth inhibition [1] -14.6% | growth inhibition [2] -22.8% | viability increase [3] -0.32% | viability [4] 91.4% | viability [5] 89% | inhibition [6] 0.41% | RAM network inhibition [7] 0.63%

CCOCCn1c(SCc2ccc(C)cc2)nc2c1c(=O)[nH]c(=O)n2C
inactive: growth inhibition [1] -5.33% | growth inhibition [2] 3.62% | viability increase [3] -3.46% | viability [4] 92.5% | viability [5] 95.1% | inhibition [6] 1.49% | RAM network inhibition [7] 4.28%

Cn1c(Cn2c(=O)sc3ccccc32)nnc1SCC(=O)N1CCCCCC1
inactive: growth inhibition [1] -15% | growth inhibition [2] -23.5% | viability increase [3] -0.71% | viability [4] 102% | viability [5] 95.2% | inhibition [6] 2.58% | RAM network inhibition [7] 1.04%

CC(=O)c1sc(N2C(=O)c3oc4ccccc4c(=O)c3C2c2ccc(C)o2)nc1C (configuration not stated)
inactive: growth inhibition [1] 3.87% | growth inhibition [2] 6.34% | viability increase [3] -3.31% | viability [4] 96.1% | viability [5] 94.3% | inhibition [6] 1.98% | RAM network inhibition [7] -0.52%

Cc1ccc(C(c2sc3ncnn3c2O)N2CCC(C)CC2)cc1 (configuration not stated)
inactive: growth inhibition [1] 1.13% | growth inhibition [2] 10.3% | viability increase [3] 3.76% | viability [4] 102% | viability [5] 90.2% | inhibition [6] 1.9% | RAM network inhibition [7] 2.69%

CCOC(=O)c1ccc(NC(=O)c2nn(C)cc2Br)cc1
inactive: growth inhibition [1] -7.53% | growth inhibition [2] -10.1% | viability increase [3] -1.34% | viability [4] 101% | viability [5] 105% | inhibition [6] 0.925% | RAM network inhibition [7] 6.88%

COc1ccc(CN2CCCCC2c2cccnc2)c(OC)c1C (configuration not stated)
inactive: growth inhibition [1] -1.37% | growth inhibition [2] 0.92% | viability increase [3] -2.86% | viability [4] 92.1% | viability [5] 99% | inhibition [6] 1.25% | RAM network inhibition [7] 1.37%

O=C1c2cccnc2C(=O)N1Cc1ccccc1
inactive: growth inhibition [1] -1.31% | growth inhibition [2] -3.01% | viability increase [3] -0.58% | viability [4] 101% | viability [5] 101% | inhibition [6] 0.015% | RAM network inhibition [7] 0.79%

CCN1CCN(c2cc(C)c3cc(NC(=O)c4ccncc4)ccc3n2)CC1
inactive: growth inhibition [1] -8.8% | growth inhibition [2] 1.77% | viability increase [3] -4.96% | viability [4] 82.6% | viability [5] 79.5% | inhibition [6] 1.46% | RAM network inhibition [7] 1.77%

CCCCC(CC)CNC(=O)c1cccs1 (configuration not stated)
inactive: growth inhibition [1] 6.58% | growth inhibition [2] 13.6% | viability increase [3] 0.39% | viability [4] 79.2% | viability [5] 85.8% | inhibition [6] -0.705% | RAM network inhibition [7] -1.28%

O=C(NC1CCCCC1)N1CCCc2ccccc21
inactive: growth inhibition [1] 2.93% | growth inhibition [2] -1.39% | viability increase [3] -4.89% | viability [4] 86.1% | viability [5] 84% | inhibition [6] 0.345% | RAM network inhibition [7] -1.17%

O=C(CSc1nc2c(cnn2-c2ccc(F)cc2)c(=O)[nH]1)N1CCOCC1
inactive: growth inhibition [1] -14.2% | growth inhibition [2] -19.8% | viability increase [3] -3.32% | viability [4] 96.7% | viability [5] 91.4% | inhibition [6] 3.16% | RAM network inhibition [7] 6.85%

CCOc1cc(C#N)c(NC(=O)c2ccnn2C)cc1OCC
inactive: growth inhibition [1] 8.46% | growth inhibition [2] 2.96% | viability increase [3] -2.47% | viability [4] 82.3% | viability [5] 97.7% | inhibition [6] 0.55% | RAM network inhibition [7] 5.18%

O=C(NCc1cn2ccsc2n1)c1cccs1
inactive: growth inhibition [1] -11.6% | growth inhibition [2] 2.67% | viability increase [3] -2.88% | viability [4] 95.1% | viability [5] 95.8% | inhibition [6] 1.04% | RAM network inhibition [7] 7.64%

COc1cc(C(=O)NCCc2cn3ccccc3n2)cc(OC)c1OC
inactive: growth inhibition [1] -9.42% | growth inhibition [2] -6.93% | viability increase [3] -2.78% | viability [4] 98.4% | viability [5] 95.9% | inhibition [6] 2.1% | RAM network inhibition [7] 2.62%

CC(=O)Nn1cc2c(=O)n(C)c(=O)n(C)c2c1
inactive: growth inhibition [1] -5.47% | growth inhibition [2] 1.6% | viability increase [3] 0.99% | viability [4] 98.3% | viability [5] 99.7% | inhibition [6] 1.68% | RAM network inhibition [7] 1.13%

O=C(Nc1nnc(-c2ccc3c(c2)CCCC3)o1)C1CCCCC1
inactive: growth inhibition [1] -16.5% | growth inhibition [2] -4.87% | viability increase [3] -2.6% | viability [4] 64.5% | viability [5] 62% | inhibition [6] 3.24% | RAM network inhibition [7] 4.48%

CCCCOC(=O)CSc1nnc(N)s1
inactive: growth inhibition [1] -4.92% | growth inhibition [2] -1.45% | viability increase [3] -0.86% | viability [4] 105% | viability [5] 96.5% | inhibition [6] 0.205% | RAM network inhibition [7] 6.89%

O=C(Nc1nnc(-c2cccs2)o1)c1ccco1
inactive: growth inhibition [1] -0.7% | growth inhibition [2] -3.64% | viability increase [3] -4.39% | viability [4] 93.8% | viability [5] 89.8% | inhibition [6] 0.34% | RAM network inhibition [7] -2.19%

CCC1Oc2ccc(C)cc2N(CC(=O)NCCc2ccc(OC)c(OC)c2)C1=O (configuration not stated)
inactive: growth inhibition [1] -6.91% | growth inhibition [2] 3.82% | viability increase [3] -0.77% | viability [4] 95.2% | viability [5] 92.4% | inhibition [6] 1.23% | RAM network inhibition [7] -0.46%

O=C(Cn1cnc2c(cnn2-c2ccccc2)c1=O)c1ccc(Cl)cc1
inactive: growth inhibition [1] -3.83% | growth inhibition [2] -12.3% | viability increase [3] 1.75% | viability [4] 94.3% | viability [5] 90.2% | inhibition [6] 0.5% | RAM network inhibition [7] 3.34%

CCc1nc(C)cn1S(=O)(=O)c1ccc(Cl)c(Cl)c1Cl
inactive: growth inhibition [1] -6.5% | growth inhibition [2] -13.9% | viability increase [3] -0.17% | viability [4] 99.3% | viability [5] 98.7% | inhibition [6] 0.805% | RAM network inhibition [7] 7.3%

O=C(CN1CCCCC1)Nc1nnc(-c2ccccc2)s1
inactive: growth inhibition [1] -11.4% | growth inhibition [2] -5.87% | viability increase [3] 1.16% | viability [4] 95.2% | viability [5] 98.5% | inhibition [6] 0.38% | RAM network inhibition [7] 0.64%

COc1cccc(-c2nc(CS(=O)CC(=O)NCc3ccccc3Cl)c(C)o2)c1 (configuration not stated)
inactive: growth inhibition [1] -0.545% | growth inhibition [2] 5.44% | viability increase [3] -3.78% | viability [4] 92.4% | viability [5] 91.9% | inhibition [6] 0.79% | RAM network inhibition [7] 10%

O=C(CCCC(=O)NCC1CCCO1)NCC1CCCO1 (configuration not stated)
inactive: growth inhibition [1] -1.28% | growth inhibition [2] 7.34% | viability increase [3] -1.38% | viability [4] 101% | viability [5] 101% | inhibition [6] 0.185% | RAM network inhibition [7] 1.12%

COc1cc(C(c2sc3nc(C)nn3c2O)N2CC(C)OC(C)C2)cc(OC)c1OC (configuration not stated)
inactive: growth inhibition [1] -0.68% | growth inhibition [2] -4.15% | viability increase [3] -2.37% | viability [4] 93.6% | viability [5] 90.1% | inhibition [6] 0.73% | RAM network inhibition [7] 2.94%

Cc1cc2nc(-c3cccc(NC(=O)c4ccc(Br)o4)c3C)oc2cc1C
inactive: growth inhibition [1] -0.715% | growth inhibition [2] -9.59% | viability increase [3] 3.53% | viability [4] 87% | viability [5] 84.2% | inhibition [6] 2.33% | RAM network inhibition [7] 2.65%

CCCCn1c(=O)[nH]c2ccccc21
inactive: growth inhibition [1] -4.76% | growth inhibition [2] -21.1% | viability increase [3] -1.44% | viability [4] 106% | viability [5] 104% | inhibition [6] 1.69% | RAM network inhibition [7] 2.05%

O=C(NCCN1CCOCC1)c1ccc2c(c1)ncn2C1CCCC1
inactive: growth inhibition [1] -10% | growth inhibition [2] 5.44% | viability increase [3] -0.55% | viability [4] 106% | viability [5] 105% | inhibition [6] 1.44% | RAM network inhibition [7] 4.43%

— PubChem BioAssay
